C2C12 statin: suppressors of simvastatin-induced myotoxicity in C2C12 myotubes; rescue of ATP level, % at 7.49 µM; ATP luminescence, 48 h; scaled: DMSO 0, geranylgeraniol control 100; AID 602340; actives 0.78% (n = 330,000);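 active means mean ATP rescue above about 67%, or every replicate alone reaching that limit, limit read from the data, passing the limit was not always enough; inconclusive means no clear call, values can overlap the other calls; inactive means mean under the limit and some replicate under it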;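 further: myotubes were challenged with 10 µM simvastatin during compound exposure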
SR-BI DiI inh: mouse SR-BI HDL lipid transfer inhibition. ldlA[mSR-BI] CHO cells, DiI-HDL uptake fluorescence, 3 h. inhibition, % at 12.5 µM. Q61009. actives 0.96% (n = 320,000);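 active means mean replicate inhibition of at least 70% and a set share of replicates each scoring 70 or more; inconclusive means meets just one of the two criteria; inactive means fails both criteria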;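 further: 0% = median of neutral control wells and 100% = median of positive control wells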
Target sequence (Q61009 whole entry, looked up): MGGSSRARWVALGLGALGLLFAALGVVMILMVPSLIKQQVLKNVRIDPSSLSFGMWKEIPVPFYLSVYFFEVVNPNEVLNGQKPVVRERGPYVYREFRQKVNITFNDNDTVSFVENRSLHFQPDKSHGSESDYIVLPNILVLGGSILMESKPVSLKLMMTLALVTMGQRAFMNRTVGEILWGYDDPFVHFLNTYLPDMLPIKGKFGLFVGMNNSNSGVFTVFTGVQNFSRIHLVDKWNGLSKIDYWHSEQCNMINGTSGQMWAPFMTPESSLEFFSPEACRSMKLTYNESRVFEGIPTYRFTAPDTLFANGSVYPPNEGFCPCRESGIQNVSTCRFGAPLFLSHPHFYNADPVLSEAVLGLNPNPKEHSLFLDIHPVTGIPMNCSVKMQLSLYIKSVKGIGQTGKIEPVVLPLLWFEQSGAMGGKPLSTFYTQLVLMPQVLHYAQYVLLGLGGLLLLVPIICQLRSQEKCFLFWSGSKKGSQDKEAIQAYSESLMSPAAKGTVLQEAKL
SR-BI uptake up: enhances SR-BI lipid uptake from DiI-HDL; CHO ldlA[mSR-BI] cells, DiI-HDL uptake fluorescence, 3 h; 100 = double the neutral-control signal; activation, % at 12.5 µM; actives 0.096% (n = 320,000); AID 504775;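 active means mean replicate activation of at least 60% and every replicate at or above 60%; inconclusive means mean or all-replicate condition met, but not both; inactive means mean below 60% and not all replicates reaching 60%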;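 further: 0% = median plate neutral-control signal and 100% = twice that signal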
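Assay system: LDL receptor-deficient CHO ldlA cells overexpressing murine SR-BI / Medium: BSA-supplemented, HEPES-buffered Ham's F12, pH 7.4 / Probe or stimulus: DiI-labelled HDL at 10 µg/mL final / Timing: compound with DiI-HDL co-incubation, 3 h at 37 °C / Technique: bottom-read cell fluorescence after medium removal, ex 550/em 595 nm / Measure: HDL uptake via cellular fluorescence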
Vif inh: HIV Vif inhibition; HEK293T cells, Vif self-association by quenched fluorescence, imaging, 24 h; inhibition, % at 7.49 µM; actives 0.35% (n = 340,000); AID 602346; in the data active means inhibition above about 50%, passing the limit was not always enough; inconclusive means no clear call, values can overlap the other calls; inactive means below about 31%
* marks the source's active call; other numbers are inactive results; ? = inconclusive; . = no result given; + = active, no number. In the library only some 1.7% were active in any assay of this set; here they are far more common.

SMILES	C2C12 statin	SR-BI DiI inh	SR-BI uptake up	Vif inh
NC(=S)N/N=C\c1ccc(-c2cccc(Cl)c2Cl)o1	7.2	78.5*	-78.5	1.9
CCCCc1c(O)nc(SCC(=O)c2ccccc2)[nH]c1=O	-2.6	-71.3	71.3*	14.6
O=c1c2ccccc2nc(/C=C/c2ccc([N+](=O)[O-])o2)n1CCCO	?	9.1	-9.1	+
O=C(Nc1ccc2c(c1)OCO2)N[C@@H]1CC[C@H](CC(=O)N2CCN(c3ccccc3)CC2)O[C@H]1CO	9.4	.	.	.
CCC(=O)N[C@@H]1CC[C@H](CC(=O)NCCN2CCCCC2)O[C@H]1CO	2.6	.	.	.
C[C@@H]1CN([C@H](C)CO)S(=O)(=O)c2ccc(C#CC3(O)CCCC3)cc2O[C@@H]1CN(C)C(=O)Nc1cccc(F)c1	-9.1	.	.	.
Cc1ccc(S(=O)(=O)O/N=C2\CCCc3ccccc32)cc1	26.0	21.7	-21.7	.
CCCCCC(=O)Nc1nc(C)c(-c2csc(Nc3cc(Cl)ccc3C)n2)s1	-81.4	79.1*	-79.1	11.2
O=C(Nc1ccc(Cl)cc1)N1C[C@H]2[C@@H](c3ccccc31)[C@@H](CO)N2C(=O)c1ccccn1	-1.1	.	.	.
NC(=O)CCn1c(C(=O)c2ccc(Cl)cc2)c2ccccc2[n+]1[O-]	.	-17.7	17.7	.
CCCC(=O)NC(=S)Nc1cccc(C(C)=O)c1	114.1*	-9.5	9.5	1.3
O=C(CCN1CCCCC1)NCC[C@@H]1CC[C@H](NC(=O)C2CCC2)[C@@H](CO)O1	5.4	.	.	.
COc1ccc(NC(=O)Nc2ccc3c(c2)C(=O)N([C@H](C)CO)C[C@H](C)[C@@H](CN(C)Cc2ccc(C(F)(F)F)cc2)OCCCC[C@H](C)O3)cc1	5.8	.	.	.
CO[C@H](CN(C)Cc1ccc2c(c1)OCO2)[C@H](C)CN(C(=O)Nc1ccc(F)cc1)[C@@H](C)CO	14.7	.	.	.
Cc1ccc2c(c1)nc(NCCO)n2C	91.1*	8.1	-8.1	-1.8
CCC(=O)N1CC[C@@H]2[C@H](CO)Nc3ccc(C#Cc4cccnc4)cc3[C@@H]21	-13.9	.	.	.
COc1ccc(-c2nn(-c3ccccc3)cc2/C=N/NC(=O)c2ccc(Br)o2)cc1	-70.5	82.0*	-82.0	-11.9
Cc1ccccc1NC(=S)NC1CCCC1	-1.9	23.9	-23.9	58.6*
COc1ccc(NC(=O)Nc2ccc3c(c2)CC(=O)N([C@@H](C)CO)C[C@@H](C)[C@H](CN(C)C(=O)Nc2cccc4ccccc24)O3)cc1	78.5*	.	.	.
O=C(CCCSc1nc2ccccc2c(=O)[nH]1)c1ccccc1	-13.2	-10.6	10.6	51.7*
Cn1c(=O)c(=O)n(C)c2cc(N3CCOCC3)c(NS(=O)(=O)c3ccc([N+](=O)[O-])cc3)cc21	108.7*	1.1	-1.1	1.9
CC1=C(C)/C(=N\OS(=O)(=O)c2ccccc2)C=CC1=O	.	86.5*	-86.6	55.5*
C[C@H](CO)N1C[C@H](C)[C@H](CN(C)S(=O)(=O)c2ccc(Cl)cc2)Oc2ccc(NC(=O)CCN3CCOCC3)cc2CC1=O	-5.3	.	.	.
Cc1ccc(C(=O)N/C(=C\c2sccc2C)C(=O)NCc2ccncc2)cc1	.	-21.8	21.8	0.2
COc1cccc(CNC(=O)c2cc3c(c(-c4cccc(-c5ccncc5)c4)n2)[C@H](CCO)N([S@@](=O)C(C)(C)C)C3)c1	-13.2	.	.	.
SMILES	C2C12 statin	SR-BI DiI inh	SR-BI uptake up	Vif inh
Cc1ccc(NC(=O)c2cccc(OCc3c(C)noc3C)c2)cc1	105.1*	44.1	-44.1	-7.9
CCC(=O)N(Cc1ccco1)c1nc(-c2ccc(OC)cc2)cs1	-6.9	30.7	-30.7	-48.6
Cc1ccc(C(=O)OCC(=O)Nc2ccc3c(c2)OCO3)cc1S(=O)(=O)N1CCOCC1	107.6*	13.7	-13.7	3.4
Cc1nn2c(COc3ccc(NC(=O)C(C)C)cc3)nnc2c2ccccc12	.	-7.3	7.3	3.3
Nc1ncnc2c1ncn2[C@@H]1O[C@H](COP(=O)(O)OP(=O)(O)OP(=O)(O)O)[C@@H](O)[C@H]1O	4.0	17.6	-17.6	-3.6
Cc1ccc(S(=O)(=O)Nc2ccc3c(c2)CC(=O)N([C@@H](C)CO)C[C@H](C)[C@@H](CN(C)Cc2ccc(Cl)c(Cl)c2)O3)cc1	71.5*	.	.	.
CCC(=O)N(CCC1(C(C)C)CCOC(C)(C)C1)Cc1ccco1 (configuration not stated)	-6.9	-4.1	4.1	109.4*
